The results in this text go back to ChEMBL document CHEMBL4219124, “Alleviating CYP and hERG liabilities by structure optimization of dihydrofuran-fused tricyclic benzo[d]imidazole series - Potent, selective and orally efficacious microsomal prostaglandin E synthase-1 (mPGES-1) inhibitors: Part-2” (Bioorg Med Chem Lett, 2018).

A word on the inhibition: it is the relative decrease from the control value, in per cent. The IC50 is the concentration needed to halve the response being measured.

Data set [1] addresses hERG (KCNH2) (Homo sapiens, UniProt Q12809). The experiment in a line: Inhibition of human ERG at 10 uM by patch clamp assay relative to control. The method in brief: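 hERG current measured by patch clamp with test compound at 10 µM; result given as % inhibition.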
Data set [2] addresses T1, Prostaglandin E synthase 3 (Homo sapiens) (UniProt Q15185).
T1 sequence (whole entry): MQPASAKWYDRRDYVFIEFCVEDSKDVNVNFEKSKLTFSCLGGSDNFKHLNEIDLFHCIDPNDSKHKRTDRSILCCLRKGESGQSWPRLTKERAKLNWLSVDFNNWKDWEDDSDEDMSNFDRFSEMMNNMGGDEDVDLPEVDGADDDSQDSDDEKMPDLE
The experiment in a line: Inhibition of cPGES in human U937 cells assessed as decrease in PGE2 production at 10 uM using arachidonic acid as substrate relative to control. Format: cell-based. A digest of the protocol:
(§1)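 Selectivity panel against other prostanoid-pathway enzymes. % inhibition values are means of at least two experiments, each in duplicate.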

Data set [3] is described as follows: Protein binding in human plasma at 10 uM after 5 hrs by equilibrium dialysis based LC-MS/MS analysis. Type of data set: ADME, cell-free. The settings on record: read-out: PPB (converted). The method in brief:
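Equilibrium dialysis at 10 μM compound; result expressed as percent bound.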
A general note: In equilibrium dialysis free small molecules cross a membrane that holds back macromolecules.

The target of data set [4] is CYP2C19 (Homo sapiens, UniProt P33261). The experiment in a line: Inhibition of CYP2C19 in human liver microsomes at 10 uM after 40 mins in presence of NADPH by LC-MS/MS analysis. Format: ADME. The method in brief: (§2)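 Percent inhibition of each CYP isoform by test compound at 10 µM, compared with a no-inhibitor control. Run in triplicate.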
A general note: Liver microsomes are vesicles of endoplasmic reticulum, rich in cytochrome P450 enzymes.

Data set [5] is described as follows: Inhibition of mPGES1 in guinea pig whole blood assessed as reduction in LPS-induced PGE2 production measured after 20 to 24 hrs. The settings on record: Cavia porcellus. A digest of the protocol:
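Guinea pig whole blood stimulated with LPS. […] At least two experiments, each in duplicate.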

The target in data set [6] is T2, Prostaglandin E synthase (Mus musculus) (UniProt Q9JM51).
T2 sequence (whole entry): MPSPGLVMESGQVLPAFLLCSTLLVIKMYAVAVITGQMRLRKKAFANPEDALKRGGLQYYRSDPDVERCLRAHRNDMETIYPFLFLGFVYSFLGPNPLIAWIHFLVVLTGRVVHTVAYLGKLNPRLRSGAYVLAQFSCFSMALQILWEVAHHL
The experiment in a line: Inhibition of mouse mPGES1 expressed in CHO cells assessed as reduction in PGE2 production at 10 uM using PGH2 as substrate incubated for 10 mins followed by substrate addition measured for 1 min relative to control. The method in brief:
(§3)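 Rodent enzyme protocol run as for the human and guinea pig mPGES-1 enzyme assays; single-concentration percent inhibition.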

The target in data set [7] is T3, Thromboxane-A synthase (Homo sapiens) (UniProt P24557).
T3 sequence (whole entry): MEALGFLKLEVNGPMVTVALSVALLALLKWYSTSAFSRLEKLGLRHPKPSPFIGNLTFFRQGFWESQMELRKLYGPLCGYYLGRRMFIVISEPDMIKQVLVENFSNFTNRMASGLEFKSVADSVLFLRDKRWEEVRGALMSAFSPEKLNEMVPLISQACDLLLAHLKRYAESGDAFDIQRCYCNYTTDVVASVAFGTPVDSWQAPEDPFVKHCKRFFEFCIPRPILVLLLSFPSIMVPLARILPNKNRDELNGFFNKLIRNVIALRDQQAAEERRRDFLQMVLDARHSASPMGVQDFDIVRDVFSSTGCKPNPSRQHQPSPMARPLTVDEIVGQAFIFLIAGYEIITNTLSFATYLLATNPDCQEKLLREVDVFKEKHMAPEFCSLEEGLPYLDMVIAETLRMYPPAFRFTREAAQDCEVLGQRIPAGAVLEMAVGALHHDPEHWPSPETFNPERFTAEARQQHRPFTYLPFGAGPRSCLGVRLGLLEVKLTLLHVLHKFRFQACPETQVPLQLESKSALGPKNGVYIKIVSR
The experiment in a line: Inhibition of TXAS (unknown origin) at 10 uM relative to control. The method in brief: as §1

Data set [8] deals with CHO. Description: Inhibition of rat mPGES1 expressed in CHO cells assessed as reduction in PGE2 production at 10 uM using PGH2 as substrate incubated for 10 mins followed by substrate addition measured for 1 min relative to control. Type of data set: cell-based. The method in brief: as §3
Data set [9] in a line: Inhibition of human U937 cells-derived COX1 assessed as decrease in PGE2 production at 10 uM using arachidonic acid as substrate preincubated for 15 mins prior to substrate addition for 5 mins relative to control. The settings on record: COX1 derived from U937 cells, probe arachidonic acid. The method in brief: as §1
The target of data set [10] is CYP2C9 (Homo sapiens, UniProt P11712). The experiment in a line: Inhibition of CYP2C9 in human liver microsomes at 10 uM after 20 mins in presence of NADPH by LC-MS/MS analysis. Format: ADME. A digest of the protocol:
as §2

Data set [11] in a line: Metabolic stability in human liver microsomes assessed as parent compound remaining at 1 uM after 60 mins in presence of NADPH by LC-MS/MS analysis. Type of data set: ADME, microsome. The settings on record: read-out: Stability. A digest of the protocol: (§4)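 Compound incubated 60 min at 37 °C with human, rat or guinea pig liver microsomes; percent parent remaining, triplicates.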

Data set [12] has as its target T4, Prostaglandin E synthase (Homo sapiens, UniProt O14684).
T4 sequence (O14684 whole entry): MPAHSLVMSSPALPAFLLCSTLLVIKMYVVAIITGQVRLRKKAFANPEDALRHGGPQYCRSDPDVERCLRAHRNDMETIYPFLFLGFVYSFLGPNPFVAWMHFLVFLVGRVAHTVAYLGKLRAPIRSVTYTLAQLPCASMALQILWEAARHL
The experiment in a line: Inhibition of mPGES1 in human whole blood assessed as reduction in LPS-induced PGE2 production measured after 20 to 24 hrs.

The target of data set [13] is CYP2D6 (Homo sapiens, UniProt P10635). Description: Inhibition of CYP2D6 in human liver microsomes at 10 uM after 20 mins in presence of NADPH by LC-MS/MS analysis. Type of data set: ADME. To be noted: liver microsomes. The method in brief:
as §2

The target of data set [14] is Hematopoietic prostaglandin D synthase (Homo sapiens) (UniProt O60760). The experiment in a line: Inhibition of PGDS (unknown origin) at 10 uM relative to control. The method in brief:
as §1

Data set [15] can be described thus: Metabolic stability in guinea pig liver microsomes assessed as parent compound remaining at 1 uM after 60 mins in presence of NADPH by LC-MS/MS analysis. Type of data set: ADME, Cavia porcellus, microsome. The settings on record: read-out: Stability. A digest of the protocol: as §4

Chain of CYP2C19 (P33261 whole entry, canonical isoform): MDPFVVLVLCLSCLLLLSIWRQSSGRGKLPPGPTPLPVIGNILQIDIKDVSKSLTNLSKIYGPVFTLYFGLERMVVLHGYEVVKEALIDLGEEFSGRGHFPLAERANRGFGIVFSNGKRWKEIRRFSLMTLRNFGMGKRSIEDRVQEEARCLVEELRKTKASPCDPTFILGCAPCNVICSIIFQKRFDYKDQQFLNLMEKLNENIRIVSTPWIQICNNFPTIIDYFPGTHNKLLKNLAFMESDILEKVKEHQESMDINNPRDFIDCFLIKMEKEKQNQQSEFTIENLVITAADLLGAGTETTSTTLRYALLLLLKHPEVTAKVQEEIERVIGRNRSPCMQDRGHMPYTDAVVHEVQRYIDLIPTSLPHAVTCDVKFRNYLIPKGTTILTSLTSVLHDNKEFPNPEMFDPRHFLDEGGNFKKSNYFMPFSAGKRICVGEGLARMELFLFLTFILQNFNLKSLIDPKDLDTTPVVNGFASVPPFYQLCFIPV
Chain of hERG (KCNH2) (Q12809 whole entry): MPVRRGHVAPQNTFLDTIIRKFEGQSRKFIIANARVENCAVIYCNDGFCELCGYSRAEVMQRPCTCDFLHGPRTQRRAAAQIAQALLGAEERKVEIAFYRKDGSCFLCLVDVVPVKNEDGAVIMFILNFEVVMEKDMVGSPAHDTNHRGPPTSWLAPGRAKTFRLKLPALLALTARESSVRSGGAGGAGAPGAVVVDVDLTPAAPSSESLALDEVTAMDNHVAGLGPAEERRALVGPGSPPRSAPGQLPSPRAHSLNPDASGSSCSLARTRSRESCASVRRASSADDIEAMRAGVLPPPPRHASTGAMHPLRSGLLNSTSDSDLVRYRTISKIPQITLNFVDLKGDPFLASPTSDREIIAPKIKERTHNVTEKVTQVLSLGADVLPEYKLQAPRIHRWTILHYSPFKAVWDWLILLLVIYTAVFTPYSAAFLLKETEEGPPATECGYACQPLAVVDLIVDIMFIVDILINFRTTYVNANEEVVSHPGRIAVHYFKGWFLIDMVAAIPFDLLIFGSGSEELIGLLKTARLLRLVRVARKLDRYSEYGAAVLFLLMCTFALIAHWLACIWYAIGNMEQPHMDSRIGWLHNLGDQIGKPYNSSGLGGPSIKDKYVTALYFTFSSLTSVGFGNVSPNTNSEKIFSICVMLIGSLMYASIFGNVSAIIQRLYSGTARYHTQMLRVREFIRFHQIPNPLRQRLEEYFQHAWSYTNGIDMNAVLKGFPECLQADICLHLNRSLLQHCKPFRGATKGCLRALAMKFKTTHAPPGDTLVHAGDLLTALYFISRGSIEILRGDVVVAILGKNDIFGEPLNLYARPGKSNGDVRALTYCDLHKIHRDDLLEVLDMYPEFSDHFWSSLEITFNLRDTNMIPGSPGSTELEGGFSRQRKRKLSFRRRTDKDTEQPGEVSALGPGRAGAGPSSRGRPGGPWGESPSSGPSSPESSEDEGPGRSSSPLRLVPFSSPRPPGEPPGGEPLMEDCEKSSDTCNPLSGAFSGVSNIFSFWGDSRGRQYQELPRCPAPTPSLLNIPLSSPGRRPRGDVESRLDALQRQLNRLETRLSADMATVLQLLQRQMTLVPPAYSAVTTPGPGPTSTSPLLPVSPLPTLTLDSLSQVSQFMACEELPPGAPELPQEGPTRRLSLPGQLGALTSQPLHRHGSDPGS
Chain of CYP2C9 (P11712 whole entry): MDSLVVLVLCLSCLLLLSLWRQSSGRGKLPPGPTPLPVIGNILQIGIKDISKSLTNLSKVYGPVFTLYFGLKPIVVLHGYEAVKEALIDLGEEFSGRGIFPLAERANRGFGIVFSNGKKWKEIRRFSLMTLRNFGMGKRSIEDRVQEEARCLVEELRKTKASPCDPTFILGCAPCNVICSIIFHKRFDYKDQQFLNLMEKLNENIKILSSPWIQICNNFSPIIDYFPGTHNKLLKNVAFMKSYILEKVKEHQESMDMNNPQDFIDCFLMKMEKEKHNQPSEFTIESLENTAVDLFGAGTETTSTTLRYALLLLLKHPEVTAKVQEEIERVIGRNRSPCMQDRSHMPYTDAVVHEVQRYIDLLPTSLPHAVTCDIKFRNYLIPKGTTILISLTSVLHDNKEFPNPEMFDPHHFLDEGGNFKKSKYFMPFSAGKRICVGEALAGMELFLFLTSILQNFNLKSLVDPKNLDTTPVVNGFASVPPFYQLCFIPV
Chain of CYP2D6 (P10635 whole entry): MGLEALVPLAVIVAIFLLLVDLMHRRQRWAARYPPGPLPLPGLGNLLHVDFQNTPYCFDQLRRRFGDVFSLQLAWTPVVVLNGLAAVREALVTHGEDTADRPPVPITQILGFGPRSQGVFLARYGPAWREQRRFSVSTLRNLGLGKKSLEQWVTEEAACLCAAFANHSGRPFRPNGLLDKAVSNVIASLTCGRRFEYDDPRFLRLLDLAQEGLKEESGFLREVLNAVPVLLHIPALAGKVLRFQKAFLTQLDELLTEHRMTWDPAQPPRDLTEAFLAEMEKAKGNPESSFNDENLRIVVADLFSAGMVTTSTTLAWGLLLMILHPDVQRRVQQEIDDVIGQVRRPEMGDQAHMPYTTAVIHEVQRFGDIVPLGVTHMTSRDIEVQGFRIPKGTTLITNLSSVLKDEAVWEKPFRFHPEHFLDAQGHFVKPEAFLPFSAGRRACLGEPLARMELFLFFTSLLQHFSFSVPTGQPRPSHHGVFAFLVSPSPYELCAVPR
Chain of Hematopoietic prostaglandin D synthase (Homo sapiens) (O60760 whole entry): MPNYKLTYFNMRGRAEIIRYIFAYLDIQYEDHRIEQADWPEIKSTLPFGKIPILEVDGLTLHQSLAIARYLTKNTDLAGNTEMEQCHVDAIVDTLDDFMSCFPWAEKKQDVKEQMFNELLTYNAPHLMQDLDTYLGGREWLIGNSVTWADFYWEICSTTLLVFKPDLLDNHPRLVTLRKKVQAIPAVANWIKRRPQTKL

In the case of `Cc1cccc(Cl)c1Nc1nc2cc(C(=O)Nc3cc(C(F)(F)F)ccc3F)c3c(c2[nH]1)CC(C)(C)O3`, the inhibition at 10 µM in data set [1] turned out to be 12.3%. For the same molecule, the inhibition in data set [2] was 21.1%; in [6], 8.2%; in [7] it was 0.87%; in data set [8], 0%; in data set [14] it was 19.5%. Besides, the fraction unbound at 5 h, 10 µM in data set [3] is 0.0003. Also, the inhibition at 40 min, 10 µM in data set [4] was 16%. In addition, the results for the IC50 in [5] and in data set [12] were 340 nM and 222 nM, respectively. Also, the inhibition at 5 min, 10 µM in data set [9] is 14.6%. Besides, the inhibition at 20 min, 10 µM in data set [10] was 15%; in [13], -2%. Besides, the remaining at 1 h, 1 µM in data set [11] was found to be 100%; in data set [15] it was 46%.
`CC1(C)Cc2c(c(C(=O)Nc3ccc(C(F)(F)F)cn3)cc3nc(Nc4c(Cl)cccc4Cl)[nH]c23)O1`: in [1], the inhibition at 10 µM was 5.4%. For the same molecule, the inhibition in [2] came out at 0%; in [6], 10.9%; in data set [7] it was 1.3%; in [8] it was 7.1%; in data set [14], 15.1%. In addition, the fraction unbound at 5 h, 10 µM in [3] was 0.0004. The inhibition at 40 min, 10 µM in [4] came to 15%. For the same molecule, the results for the IC50 in data set [5] and in [12] were 259 nM and 261 nM, respectively. For the same molecule, in data set [9], the inhibition at 5 min, 10 µM is 7.8%. For the same molecule, the values for the inhibition at 20 min, 10 µM in [10] and in data set [13] were 56% and 9%, respectively. The remaining at 1 h, 1 µM in data set [11] amounted to 91%; in [15] it was 71%.
As to `Cc1cccc(Cl)c1Nc1nc2cc(C(=O)Nc3cc(C(F)F)ccc3F)c3c(c2[nH]1)CC(C)(C)O3`, the inhibition at 10 µM in [1] was 11.8%. Also, the inhibition was found to be 11% in data set [2]; 2.5% in data set [6]; 17.2% in data set [7]; 0.7% in data set [8]; 27.6% in data set [14]. For the same molecule, the fraction unbound at 5 h, 10 µM in data set [3] was 0.0008. Also, in [4], the inhibition at 40 min, 10 µM worked out at 14%. For the same molecule, the IC50 in [5] stood at 222 nM; in data set [12], 162 nM. For the same molecule, the inhibition at 5 min, 10 µM in [9] turned out to be 38.2%. In addition, the inhibition at 20 min, 10 µM in data set [10] came out at 28%; in [13], 14%. In addition, the remaining at 1 h, 1 µM was determined as 83% in data set [11] and 60% in [15].
In the case of `Cn1c(Nc2c(F)cccc2Cl)nc2cc(C(=O)Nc3cccc(C(F)(F)F)c3)c3c(c21)CC(C)(C)O3`, the inhibition at 10 µM in data set [1] stood at 26.5%. Also, the inhibition was found to be 24% in data set [2]; 5.2% in data set [6]; 22.1% in [7]; 3.4% in [8]; 16.5% in data set [14]. In [3], the fraction unbound at 5 h, 10 µM was 0.0029. In [4], the inhibition at 40 min, 10 µM is 36%. The IC50 in [5] was 188 nM; in [12], 405 nM. The inhibition at 5 min, 10 µM in data set [9] was 19.7%. In addition, the inhibition at 20 min, 10 µM was 19% in data set [10] and 29% in data set [13]. The remaining at 1 h, 1 µM in data set [11] amounted to 98%; in data set [15] it was 51%.
As to `CC1(C)Cc2c(c(C(=O)Nc3cc(C(F)(F)F)ccc3F)cc3nc(Nc4c(F)cccc4Cl)[nH]c23)O1`, the inhibition at 10 µM in data set [1] stood at 5.8%. The inhibition was found to be 4.2% in [2]; 14.4% in [6]; 4.6% in data set [7]; 11.7% in data set [8]; 5.8% in data set [14]. For the same molecule, the fraction unbound at 5 h, 10 µM in data set [3] is 0.0004. Moreover, in data set [4], the inhibition at 40 min, 10 µM was determined as 33%. Further, the results for the half-maximal inhibitory concentration (IC50) in [5] and in [12] were 204 nM and 256 nM, respectively. The inhibition at 5 min, 10 µM in [9] came to 14.7%. For the same molecule, the values for the inhibition at 20 min, 10 µM in data set [10] and in data set [13] were 35% and 12%, respectively. In addition, the remaining at 1 h, 1 µM in data set [11] was 89%; in [15], 79%.
For `CC1(C)Cc2c(c(C(=O)Nc3ccc(F)c(C(F)(F)F)c3)cc3nc(Nc4c(F)cccc4Cl)[nH]c23)O1`, in data set [1], the inhibition at 10 µM is 3.8%. Also, the inhibition is 0% in data set [2]; 22.1% in data set [6]; 25.5% in [7]; 10.5% in data set [8]; 0% in [14]. Moreover, the fraction unbound at 5 h, 10 µM in [3] is 0.0054. In addition, the inhibition at 40 min, 10 µM in data set [4] turned out to be 55%. The IC50 worked out at 465 nM in data set [5] and 208 nM in data set [12]. In addition, the inhibition at 5 min, 10 µM in data set [9] turned out to be 8.27%. For the same molecule, the inhibition at 20 min, 10 µM stood at 48% in data set [10] and 19% in data set [13]. In addition, the remaining at 1 h, 1 µM in [11] and in data set [15] was 100% in each case.
